Screens from PubChem BioAssay.
Rows were chosen to be rich in hits. Some 3.3% of all compounds tested hit in one or more screens of this group.
SIAE inh: inhibitors of human sialic acid acetylesterase SIAE; 0.69% of 370,000 active; Q9HAT2; inhibition, % at 9.66 µM; SIAE FP-Rh probe binding, fluorescence polarization;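 active means inhibition above a cutoff: mean of compounds within the control limits plus 3 SD of those, cut at about 17% in these data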;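 further: 0% = plate median of compound wells and 100% = probe without SIAE protein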
rCAG binder: r(CAG) repeat RNA binding; TO-PRO-1 dye displacement fluorescence; inhibition, % at 3 µM; 1.3% of 370,000 active;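 active means inhibition above the plate cutoff, the mean of all test compounds on that plate plus 3 SD, cut at about 35% in these data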;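 further: 0% = DMSO alone and 100% = 100 µM mitoxantrone as full dye displacement; higher means more dye released from RNA so lower well fluorescence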
PRMT1 FP inh: PRMT1 (human) inhibition, primary screen; inhibition, % at 2.79 µM; Q99873; 1.3% of 370,000 active; recombinant PRMT1, activity-based probe fluorescence polarization;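 active means inhibition above about 21% made by adding two undisclosed values, limit read from the data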
Target sequence (Q99873 whole entry, looked up): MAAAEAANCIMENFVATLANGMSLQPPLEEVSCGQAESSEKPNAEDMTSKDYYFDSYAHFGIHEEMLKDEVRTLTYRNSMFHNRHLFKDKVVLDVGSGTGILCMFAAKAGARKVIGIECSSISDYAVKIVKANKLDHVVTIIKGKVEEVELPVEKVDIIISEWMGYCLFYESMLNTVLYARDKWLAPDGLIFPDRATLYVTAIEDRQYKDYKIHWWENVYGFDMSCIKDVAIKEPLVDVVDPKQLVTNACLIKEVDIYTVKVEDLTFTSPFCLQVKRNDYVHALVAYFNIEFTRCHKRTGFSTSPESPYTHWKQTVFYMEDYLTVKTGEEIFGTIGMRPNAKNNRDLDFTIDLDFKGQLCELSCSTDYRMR
HTRA1 inh: HTRA1 (human) protease inhibition | Q92743 | recombinant HTRA1, FP-rhodamine activity-based probe, fluorescence polarization | inhibition, % at 5.96 µM | 0.5% of 340,000 active | AID 504803; in the data active means inhibition above about 36%;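 further: 0% = enzyme with DMSO and 100% = wells lacking enzyme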
mABHD4 FP: inhibits mouse alpha/beta hydrolase domain 4 | Q8VD66 | purified mABHD4, FP-Rh probe fluorescence polarization | inhibition, % at 8.92 µM | 0.54% of 370,000 active | AID 720543;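 active means inhibition exceeding the mean over every tested compound plus 3 SD, cut at about 30% in these data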;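 further: 0% = plate median of compound wells and 100% = S159A mutant with DMSO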
Target sequence (Q8VD66 whole entry, looked up, the tested form may be a part): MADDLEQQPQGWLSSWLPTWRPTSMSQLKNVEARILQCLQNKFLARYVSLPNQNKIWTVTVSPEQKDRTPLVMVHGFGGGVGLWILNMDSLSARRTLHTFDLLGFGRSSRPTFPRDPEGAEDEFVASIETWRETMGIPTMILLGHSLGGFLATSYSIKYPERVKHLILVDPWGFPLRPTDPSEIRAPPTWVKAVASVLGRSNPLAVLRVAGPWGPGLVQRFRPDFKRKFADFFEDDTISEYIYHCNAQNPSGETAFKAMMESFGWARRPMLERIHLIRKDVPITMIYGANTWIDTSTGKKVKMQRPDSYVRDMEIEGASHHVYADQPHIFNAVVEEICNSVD
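Assay system: wild-type mouse ABHD4 protein; compound: single nominal dose of 8.92 µM, 0.89% DMSO final; schedule: 45 min + 60 min at 25 °C; measured by: FP readout, ex 525 nm / em 598 nm; evaluation: % inhibition of FP-Rh probe binding versus controls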
HTRA1 inh conf: confirmation of human HTRA1 inhibitors; shares compounds with HTRA1 inh; recombinant HTRA1, FP-rhodamine activity-based probe, fluorescence polarization; 66% of 1,600 active; inhibition, % at 5.96 µM;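 active means mean inhibition over three repeats above a set limit taken from the earlier primary screen, cut at about 37% in these data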;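 further: 0% = HTRA1 with DMSO and 100% = wells lacking HTRA1; inhibitors block probe binding so polarization drops and inhibition rises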
Starred values were filed as active, the others as inactive; . = not tested or not shown.

SMILES | SIAE inh | rCAG binder | PRMT1 FP inh | HTRA1 inh | mABHD4 FP | others
COc1cc(NC(C)CCc2ccccc2)cc(OC)c1OC (stereo unspecified) | 10.0 | -1.3 | 3.5 | 39.5* | 18.4 | HTRA1 inh conf=27.4
Cc1sc2ncnc(N/N=C/c3ccccc3O)c2c1C | 2.8 | 9.1 | -0.7 | 59.7* | 21.6 | HTRA1 inh conf=60.6*
COc1ccc2c(c1)N[C@@](CCNC=O)(c1[nH]c3ccccc3c1CCNC=O)C2=O | -0.4 | . | 5.8 | . | -2.1
Cc1[nH]c2ccc(OCc3ccccc3)cc2c1CCN1C(=O)OC(C)(C)C1(C)O (stereo unspecified) | 4.2 | 4.5 | -4.8 | -0.3 | 0.7
CCCCn1c(SCC(=O)c2ccc(O)c(O)c2)nc2ccsc2c1=O | . | . | . | 59.4* | . | HTRA1 inh conf=61.0*
COc1cc(C(=O)NN=C2c3ccccc3-c3ccccc32)cc(OC)c1OC | -4.9 | 3.5 | -1.2 | . | -7.8
O=C(Nc1ccccc1)N(CCc1nc2ccccc2[nH]1)C1CCCC1 | 3.4 | -1.5 | 0.2 | 1.2 | 3.0
Nc1nc2c(ncn2[C@@H]2O[C@H](C(=O)NCCCN3CCCC3=O)[C@@H](O)[C@H]2O)c(=O)[nH]1 | 16.9 | 0.9 | 7.3 | . | 7.2
Fc1ccc(F)c(Cn2ccc3ccc(-c4ccc5ccn(Cc6cc(F)ccc6F)c5c4)cc32)c1 | 0.2 | 3.6 | -1.1 | . | -2.5
Oc1c(Cl)cc(CN2CCOCC2)c2cccnc12 | 6.5 | 4.4 | 2.8 | 41.1* | 5.5 | HTRA1 inh conf=30.9
CC[n+]1ccc(C)c2cc(P(=O)(c3ccccc3)c3ccccc3)ccc21 | 2.5 | 7.5 | 7.3 | 44.1* | 1.1 | HTRA1 inh conf=33.0
COc1cc(C)c2sc3ccccc3c(=O)c2c1NCCN(C)C | 1.9 | 10.3 | 9.0 | 36.2* | 23.9 | HTRA1 inh conf=43.9*
COC(=O)[C@]12C[C@H](CC(=O)NCCC(C)C)C(=O)N(Cc3cccc4ccccc34)C1=C[C@H](C(C)(C)C)O[C@@H]2C | -3.4 | 7.7 | 2.5 | . | -12.1
CCOC(=O)c1cc(CC)sc1NC(=O)COC(=O)c1ccccn1 | 8.2 | 0.1 | -5.4 | -6.3 | -5.2
CCOC(=O)Cc1csc(NC(=O)c2sc3nc4ccc(CC)cc4cc3c2N)n1 | 10.7 | 44.2* | 3.0 | -20.2 | 23.1
CN(C)CCCNC(=O)c1ccc(-c2cc(O)c3ncccc3c2)cc1 | 0.5 | 3.6 | -2.9 | 69.1* | 10.6 | HTRA1 inh conf=85.5*
COc1cc(C(NC(=O)C(F)(F)F)C2CCCC=C2c2ccccc2)cc(OC)c1OC (stereo unspecified) | -5.2 | 3.9 | 2.0 | . | -1.5
COc1ccc(S(=O)(=O)n2cnc(C)c2)cc1 | 1.0 | 6.7 | 0.9 | -3.0 | -3.1
O=C(Cc1cccs1)NCc1cccc(F)c1 | 1.4 | -0.9 | 0.8 | 0.8 | 8.2
CCC[n+]1c(C)sc2c3c(ccc21)CCCC3 | . | . | . | 45.7* | . | HTRA1 inh conf=49.9*
CC(C)[C@H](NC(=O)c1cccc(S(=O)(=O)N2CCOCC2)c1)C(=O)OCC(=O)Nc1cccc(Br)c1 | -15.3 | 2.9 | -1.3 | 36.9* | -14.6 | HTRA1 inh conf=37.1*
CCOC(=O)C1CCCN(C(=O)c2ccc(C(=O)c3ccccc3)cc2)C1 (stereo unspecified) | 1.4 | -0.3 | -3.0 | 5.8 | -0.6
CC(=O)c1cccc(NC(=O)C2Cc3c(-c4cccc(F)c4)ccnc3O2)c1 (stereo unspecified) | -6.7 | 3.7 | 2.1 | . | -0.4
COc1ccc(C=NNc2ccc(S(=O)(=O)Nc3ccccc3C(=O)O)cc2[N+](=O)[O-])c(OC)c1 | . | . | . | 46.6* | . | HTRA1 inh conf=39.2*
O=C(NCCc1c[nH]c2ccccc12)[C@H](Cc1c[nH]c2ccccc12)NC1(C(=O)NC2CCCCC2)CCCCCCC1 | -1.8 | . | -3.5 | . | -1.0
SMILES | SIAE inh | rCAG binder | PRMT1 FP inh | HTRA1 inh | mABHD4 FP | others
OCCN(CCO)c1ccc(C(c2ccccc2Cl)c2ccc(N(CCO)CCO)cc2Cl)c(Cl)c1 | . | . | . | 43.7* | . | HTRA1 inh conf=60.9*
O=C1N/C(=N\S(=O)(=O)Cc2ccccc2)S/C1=C/c1cc([N+](=O)[O-])ccc1O | -23.5 | 71.5* | 0.9 | 8.3 | 17.9
CSc1ccc(/C=N/n2c(COc3ccccc3)n[nH]c2=S)cc1 | -1.1 | 28.3 | 21.7* | -8.3 | -5.2
COc1cc(C(=S)N2CCN(c3ccccc3Cl)CC2)cc(O)c1O | 2.2 | 23.6 | 10.9 | 51.4* | 23.6 | HTRA1 inh conf=83.6*
O=[N+]([O-])c1cc(-c2nnc(Nc3ccccc3)c3ccccc23)ccc1N1CCOCC1 | 4.3 | 3.5 | 0.2 | -8.7 | 4.4
O=C(Nc1cccs1)Nc1ccc(Br)cc1F | 20.1* | 6.6 | -1.6 | -11.7 | 6.0
CC(=O)Nc1ccc(NC(=O)CN(c2cc(Cl)ccc2Cl)S(C)(=O)=O)cc1 | -9.0 | 1.4 | 4.5 | 2.9 | -5.8
CN1CCN(Cc2cc(COCc3ccccc3)c3cccnc3c2O)CC1 | 5.9 | -5.8 | -2.7 | 50.4* | -2.2 | HTRA1 inh conf=86.8*
Cc1ccc2ccc(C(Nc3cccc(C(F)(F)F)c3)c3cccnc3)c(O)c2n1 (stereo unspecified) | 4.1 | 0.5 | 5.5 | 54.2* | 3.9 | HTRA1 inh conf=60.7*
CC(C)[C@H](N)C(=O)N[C@H](C(=O)N1CCC2CCN(Cc3ccccc3)CC21)C(C)C (stereo partly specified) | -4.0 | 1.1 | 0.7 | . | 3.2
CCc1cccc(CC)c1NC(=S)NCCc1ccc(O)c(O)c1 | 4.1 | 6.5 | 6.2 | 67.1* | 11.5 | HTRA1 inh conf=77.5*
NC(=S)N/N=C/c1c(O)c(Br)cc2oc3c(c12)CCCC3 | 8.3 | 11.8 | 0.3 | 52.9* | 25.4 | HTRA1 inh conf=47.5*
O=C(N/N=C/c1ccoc1)c1ccccc1 | 3.4 | 2.1 | -3.9 | -3.0 | -5.2
Cc1ccc2nc(NC(=O)CCNS(=O)(=O)c3cccs3)sc2c1 | -5.5 | 8.7 | -1.4 | -22.9 | -13.0
CC[n+]1c(/C=C/C=C/N(C(C)=O)c2ccccc2)sc2ccccc21 | -210.6 | 8.2 | 35.2* | -58.4 | -65.6
NC[C@@H]1O[C@H](C23CC4CC(CC(C4)C2)C3)Cc2c1ccc(O)c2O | -2.7 | 23.4 | -1.2 | 60.3* | 20.9 | HTRA1 inh conf=73.2*
CC(=O)Nc1ccc(Br)c2ccccc12 | -6.1 | 1.4 | 2.1 | 3.4 | -0.2
Nc1ccn(C2OC(CO)C(O)C2F)c(=O)n1 (stereo unspecified) | -2.0 | 0.5 | 4.5 | . | 3.5
CC(=O)c1ccc(NC(=O)CC2Nc3cccc4cccc(c34)NC2=O)cc1 (stereo unspecified) | 9.4 | 18.5 | 5.4 | 56.6* | 21.9 | HTRA1 inh conf=10.0
Cc1ccc(Cc2ccccc2C(=O)O)cc1 | 2.9 | 3.0 | -1.6 | -3.4 | 2.1
N#Cc1ccc(S(=O)(=O)NCC2CCN(C(=O)C(=O)c3cc4ccccc4o3)CC2)cc1 | 0.4 | 5.9 | 0.7 | . | 2.1
COC(=O)c1ccccc1NC(=O)NC1CCCC1 | -8.6 | -1.0 | 2.1 | 0.3 | 0.2
CCN(CC)c1cccc(OC2=NS(=O)(=O)c3ccccc32)c1 | 30.6* | -1.7 | 5.3 | 46.2* | 87.6* | HTRA1 inh conf=14.6
